The target in this assay is Bromodomain-containing protein 4 (Homo sapiens, UniProt O60885). Description: Inhibition of TEV cleavage site-fused-GST tagged BRD4(BD1) (unknown origin) using SGRGK(Ac)CGK(Ac)-GLGK(Ac)GGAK(Ac)RHRKVG-peptide after 3 hrs by HTRF assay. Put shortly: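 GST-BRD4(BD1) purified on glutathione resin and by size exclusion; tetra-acetylated H4 peptide as ligand. Buffer 50 mM HEPES pH 7.5, 400 mM KF, 0.1% BSA, 0.5% DMSO final; 3 h at room temperature.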

Among the data in BindingDB's records for doi:10.1021/acs.jmedchem.8b00653 (Aix-Marseille University, 2018) are IC50 values, retold here.

Regarding `CCn1cnc2c1c(=O)[nH]c(=O)n2Cc1ccc(CNS(=O)(=O)c2ccc3c(c2)CCCC(=O)N3)cc1`, inhibition was half-maximal at 251 nM (IC50).
